Data as given in publication PMC2859677 (Journal of medicinal chemistry, 2010).

What was measured:
TLR2 [1] = biological target: T1, TLR2 (Homo sapiens, UniProt O60603); test: Test of compounds as TLR2 receptor antagonists; format: cell-based
Target sequence in this assay (O60603 21-784): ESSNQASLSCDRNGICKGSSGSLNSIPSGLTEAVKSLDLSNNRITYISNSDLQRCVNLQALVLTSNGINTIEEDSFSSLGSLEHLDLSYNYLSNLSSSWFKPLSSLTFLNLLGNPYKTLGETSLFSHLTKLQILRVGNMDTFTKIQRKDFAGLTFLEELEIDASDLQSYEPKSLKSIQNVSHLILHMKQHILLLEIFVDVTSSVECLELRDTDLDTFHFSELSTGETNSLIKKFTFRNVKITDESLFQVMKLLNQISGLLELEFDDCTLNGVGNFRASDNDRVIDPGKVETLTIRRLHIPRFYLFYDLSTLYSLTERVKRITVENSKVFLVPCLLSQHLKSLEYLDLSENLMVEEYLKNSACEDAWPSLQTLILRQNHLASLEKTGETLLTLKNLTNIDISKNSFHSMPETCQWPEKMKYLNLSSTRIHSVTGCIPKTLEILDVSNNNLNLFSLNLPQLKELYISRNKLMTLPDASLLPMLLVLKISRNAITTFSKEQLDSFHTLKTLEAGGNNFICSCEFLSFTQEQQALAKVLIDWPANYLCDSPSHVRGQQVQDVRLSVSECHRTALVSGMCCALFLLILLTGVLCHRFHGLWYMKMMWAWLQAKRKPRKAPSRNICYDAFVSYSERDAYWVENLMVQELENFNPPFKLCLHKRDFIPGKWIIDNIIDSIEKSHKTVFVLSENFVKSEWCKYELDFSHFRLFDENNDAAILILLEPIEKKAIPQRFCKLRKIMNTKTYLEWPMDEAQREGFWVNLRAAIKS

TLR2 [2] = biological target: T1, TLR2; test: NF-κB induction; format: cell-based
Outline: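 HEK293 cells stably transfected with TLR2, MD2, CD14 and a secreted alkaline phosphatase (sAP) reporter under NF-κB/AP-1 promoters. Cells were kept in selection medium with zeocin and normocin. They were grown in 384-well plates to confluency, then given graded concentrations of stimuli. Supernatant sAP, taken as proportional to NF-κB induction, was read at 620 nm with an alkaline phosphatase-specific chromogen in detection medium.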
Target sequence in this assay (O60603 21-784): as above
Target sequence in this assay (Q9Y2C9 32-796 partner): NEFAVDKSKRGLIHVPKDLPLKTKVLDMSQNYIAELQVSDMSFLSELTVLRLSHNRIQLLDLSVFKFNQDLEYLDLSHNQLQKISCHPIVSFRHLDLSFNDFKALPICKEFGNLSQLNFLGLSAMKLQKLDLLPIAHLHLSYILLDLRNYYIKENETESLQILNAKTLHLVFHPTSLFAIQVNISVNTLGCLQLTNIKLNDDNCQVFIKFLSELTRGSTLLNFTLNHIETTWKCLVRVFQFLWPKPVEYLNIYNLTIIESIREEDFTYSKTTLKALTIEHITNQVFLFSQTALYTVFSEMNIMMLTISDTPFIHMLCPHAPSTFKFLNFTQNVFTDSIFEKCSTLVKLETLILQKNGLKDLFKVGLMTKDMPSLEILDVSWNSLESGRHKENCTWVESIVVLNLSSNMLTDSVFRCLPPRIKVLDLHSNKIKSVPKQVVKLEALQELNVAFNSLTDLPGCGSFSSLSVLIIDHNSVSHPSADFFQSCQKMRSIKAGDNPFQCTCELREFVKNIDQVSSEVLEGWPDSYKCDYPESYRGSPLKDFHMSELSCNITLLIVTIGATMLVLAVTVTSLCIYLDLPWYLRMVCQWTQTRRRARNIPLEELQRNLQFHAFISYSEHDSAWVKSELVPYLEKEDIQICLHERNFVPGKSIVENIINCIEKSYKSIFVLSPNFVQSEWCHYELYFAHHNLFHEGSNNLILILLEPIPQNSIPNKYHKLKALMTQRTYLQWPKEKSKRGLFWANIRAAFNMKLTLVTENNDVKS

[3] = system: patients with inoperable carcinoma of the pancreas; settings: single intraoperative 20–30 μg intratumoral injection; cited from earlier work
rabbits = test: Fever response / acute toxicity in rabbits; format: in vivo, rabbit; settings: dose of 100 ng/kg, manuscript in preparation
murine cells = settings: cited from earlier work

Compound	Activity as TLR2 receptor antagonist (TLR2 [1])	TLR2 agonistic activity (in words) (TLR2 [2]; human TLR2 reporter gene assay)	other results
CCCCCCCCCCCCCCCC(=O)OC[C@H](COCC(N)C(=O)N[C@H](CO)C(=O)OC)OC(=O)CCCCCCCCCCCCCCC (stereo partly drawn) [Compound 21b, (S)-3-(2-amino-3-((R)-3-hydroxy-1-methoxy-1-oxopropan-2-ylamino)-3-oxopropoxy)propane-1,2-diyl dipalmitate]	inactive		TLR2 agonistic activity (in words) (TLR2 [2]; at the highest concentration tested): inactive
CCCCCCCCCCCCCCCC(=O)N[C@H](COC(=O)CCCCCCCCCCCCCCC)CSC[C@H](N)C(=O)N[C@@H](CO)C(=O)OC.O=C(O)C(F)(F)F [Compound 37, (R)-3-((R)-2-amino-3-((S)-3-hydroxy-1-methoxy-1-oxopropan-2-ylamino)-3-oxopropylthio)-2-palmitamidopropyl palmitate]	inactive	partially active	TLR2 agonistic activity relative to reference lipopeptide PAM2CSK4 (TLR2 [2]; compared with PAM2CSK4): weaker by about three orders of magnitude
MALP-2			Efficacy (survival) [3]: efficacious in prolonging survival; Tolerability [3]: well-tolerated
CCCCCCCCCCCCCCCC(=O)OC[C@@H](CSCCN)OC(=O)CCCCCCCCCCCCCCC [Compound 6b, (S)-3-(2-aminoethylthio)propane-1,2-diyl dipalmitate]	inactive	completely inactive	
CCCCCCCCCCCCCCCC(=O)OC[C@H](CSC[C@H](N)C(=O)OC)OC(=O)CCCCCCCCCCCCCCC [Compound 11, (R)-3-((R)-2-amino-3-methoxy-3-oxopropylthio)propane-1,2-diyl dipalmitate]		weakly TLR2-agonistic	
CCCCCCCCCCCCCCCCOC[C@H](CSC[C@H](N)C(=O)N[C@@H](CO)C(=O)OC)OCCCCCCCCCCCCCCCC [Compound 28, (S)-methyl 2-((R)-2-amino-3-((R)-2,3-bis(hexadecyloxy)propylthio)propanamido)-3-hydroxypropanoate]	inactive	entirely inactive	
CCCCCCCCCCCCCCCC(=O)OC[C@@H](CSCCNC(=O)[C@H](N)CO)OC(=O)CCCCCCCCCCCCCCC [Compound 8b, (S)-3-(2-((R)-2-amino-3-hydroxypropanamido)ethylthio)propane-1,2-diyl dipalmitate]		only 8a was active	
CCCCCCCCCCCCCCCC(=O)OC[C@H](CSCCN)OC(=O)CCCCCCCCCCCCCCC [Compound 6a, (R)-3-(2-aminoethylthio)propane-1,2-diyl dipalmitate]	inactive	weakly active	IC50 (TLR2 [2]): 1000 nM
CCCCCCCCCCCCCCCC(=O)NC[C@H](CSC[C@H](N)C(=O)N[C@@H](CO)C(=O)OC)NC(=O)CCCCCCCCCCCCCCC [Compound 45, (S)-methyl 2-((R)-2-amino-3-((R)-2,3-dipalmitamidopropylthio)-propanamido)-3-hydroxypropanoate]	inactive	completely inactive	
lipopolysaccharide [LPS]			Fever response (rabbits): robust fever response; Secretion of chemokines (murine cells): potently induced the secretion of a similar pattern of chemokines
CCCCCCCCCCCCCCCC(=O)OC[C@H](COCC(N)C(=O)N[C@@H](CO)C(=O)OC)OC(=O)CCCCCCCCCCCCCCC (stereo partly drawn) [Compound 21a, (S)-3-(2-amino-3-((S)-3-hydroxy-1-methoxy-1-oxopropan-2-ylamino)-3-oxopropoxy)propane-1,2-diyl dipalmitate]	inactive		
